Test results from ChEMBL document CHEMBL4680142, “Thiazolidine-2,4-dione-based irreversible allosteric IKK-β kinase inhibitors: Optimization into in vivo active anti-inflammatory agents” (Eur J Med Chem, 2020).
The source made the active and inactive calls. No cut-off for these calls is given here.

Legend:
Mus musculus [1] = assay: Antiinflammatory activity against LPS-induced sepsis C57BL/6 mouse model assessed as organism survival rate at 5 to 50 mg/kg, po administered 1 hr before LPS stimulation and measured after 16 hrs relative to control; assay type: functional; conditions: dose 5-50 mg/kg, time 17 hrs
How it was run: (§1)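 Male C57BL/6 mice (6 or 10 weeks), water only for 24 h beforehand. Compound given orally at 5 or 50 mg/kg 1 h before intraperitoneal injection of LPS (Salmonella enterica serotype enteritidis, 25 mg/kg in PBS); controls received PBS. Survival monitored for 36 h.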

Mus musculus [2] = assay: Antiinflammatory activity against LPS-induced sepsis C57BL/6 mouse model assessed as organism survival rate at 5 to 50 mg/kg, po administered 1 hr before LPS stimulation and measured after 36 hrs relative to control; assay type: functional; conditions: dose 5-50 mg/kg, time 37 hrs; how it was run: as §1
RAW264.7 = assay: Antiinflammatory activity against mouse RAW264.7 cells assessed as reduction in LPS-induced PGE2 production at 0.1 uM incubated for 1 hr followed by LPS stimulation and measured after 24 hrs by ELISA; assay type: functional, cell-based; conditions: time 25.0 hrs
How it was run: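 RAW 264.7 cells (DMEM, 10% FBS, 37 °C, 5% CO2) plated at 2×10^5 cells/mL and left overnight. Compounds (0.1, 1, 10 µM) or NS-398 given for 1 h, then LPS 10 ng/mL for 24 h. Culture medium assayed by ELISA: competitive colorimetric for PGE2/TNF-α, mouse DuoSet for TNF-α/IL-6. IC50 is the concentration lowering the mediator to 50%.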

## CN1CCN(CCCOc2ccc(N3C(=O)S/C(=C\c4ccc(Oc5ccc(C#N)cc5)cc4)C3=O)cc2)CC1
Mus musculus [1]
  Survival: 100%
Mus musculus [2]
  Survival: 80%
RAW264.7
  Activity: Active
